Assay results published in ChEMBL document CHEMBL1126564, “Synthesis and antimicrobial evaluation of a series of 7-[3-amino (or aminomethyl)-4-aryl (or cyclopropyl)-1-pyrrolidinyl]-4-quinolone- and -1,8-naphthyridone-3-carboxylic acids” (1993).
In brackets after ≈: the same amount, converted by molar mass.

Experiments:
Format in all cases: functional
Enterococcus faecalis = test: Minimum inhibitory concentration against […] MGH-2
Summary of the method: (§1)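 Standard microdilution method against a panel of five Gram-negative and five Gram-positive bacterial strains. The MIC (µg/mL) was recorded for each strain.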

Enterobacter cloacae = test: Minimum inhibitory concentration against […] MA-2646; summary of the method: as §1
Staphylococcus aureus [1] = test: Minimum inhibitory concentration against Staphylococcus aureus UC-76; summary of the method: as §1
Escherichia coli = test: Minimum inhibitory concentration against Escherichia coli Vogel; summary of the method: as §1
Streptococcus pyogenes = test: Minimum inhibitory concentration against Streptococcus pyogenes C-203; summary of the method: as §1
Providencia rettgeri = test: Minimum inhibitory concentration against Providencia rettgeri M-1771; summary of the method: as §1
Pseudomonas aeruginosa = test: Minimum inhibitory concentration against Pseudomonas aeruginosa UI-18; settings: Pseudomonas aeruginosa; read-out: MIC; summary of the method: as §1
Klebsiella pneumoniae = test: Minimum inhibitory concentration against Klebsiella pneumoniae MGH-2; summary of the method: as §1
Staphylococcus aureus [2] = test: Minimum inhibitory concentration against Staphylococcus aureus H-228; summary of the method: as §1
Streptococcus pneumoniae = test: Minimum inhibitory concentration against Streptococcus pneumoniae SV-1; summary of the method: as §1
[3] = Enterococcus faecalis, read-out: MIC
[4] = Enterobacter cloacae, read-out: MIC
[5] = Staphylococcus aureus, read-out: MIC
[6] = Escherichia coli, read-out: MIC
[7] = Streptococcus pyogenes, read-out: MIC
[8] = Providencia rettgeri, read-out: MIC
[9] = Klebsiella pneumoniae, read-out: MIC
[10] = Streptococcus pneumoniae, read-out: MIC

Compound	MIC (Enterococcus faecalis; [3])	MIC (Enterobacter cloacae; [4])	MIC (Staphylococcus aureus [1]; [5])	MIC (Escherichia coli; [6])	MIC (Streptococcus pyogenes; [7])	MIC (Providencia rettgeri; [8])	MIC (Pseudomonas aeruginosa)	MIC (Klebsiella pneumoniae; [9])	MIC (Staphylococcus aureus [2]; [5])	MIC (Streptococcus pneumoniae; [10])	MIC (Enterococcus faecalis)	MIC (Enterobacter cloacae)	MIC (Staphylococcus aureus [1])	MIC (Escherichia coli)	MIC (Streptococcus pyogenes)	MIC (Providencia rettgeri)	MIC (Klebsiella pneumoniae)	MIC (Staphylococcus aureus [2])	MIC (Streptococcus pneumoniae)
COc1ccccc1C1CN(c2nc3c(cc2F)c(=O)c(C(=O)O)cn3C2CC2)CC1N (cis isomer)	–	–	–	–	–	–	> 3.1 µg/mL	–	–	–	0.8 µg/mL (≈ 1.82 µM)	0.8 µg/mL (≈ 1.82 µM)	0.2 µg/mL (≈ 0.456 µM)	0.8 µg/mL (≈ 1.82 µM)	1.6 µg/mL (≈ 3.65 µM)	3.1 µg/mL (≈ 7.07 µM)	1.6 µg/mL (≈ 3.65 µM)	0.4 µg/mL (≈ 0.912 µM)	0.8 µg/mL (≈ 1.82 µM)
NC1CN(c2nc3c(cc2F)c(=O)c(C(=O)O)cn3C2CC2)CC1c1ccc(Cl)c(Cl)c1 (trans isomer)	0.2 µg/mL (≈ 0.419 µM)	0.4 µg/mL (≈ 0.838 µM)	0.05 µg/mL (≈ 0.105 µM)	0.4 µg/mL (≈ 0.838 µM)	0.4 µg/mL (≈ 0.838 µM)	0.8 µg/mL (≈ 1.68 µM)	3.1 µg/mL (≈ 6.49 µM)	0.4 µg/mL (≈ 0.838 µM)	0.1 µg/mL (≈ 0.21 µM)	0.2 µg/mL (≈ 0.419 µM)	–	–	–	–	–	–	–	–	–
CCOC(=O)C1CC1C1CN(c2nc3c(cc2F)c(=O)c(C(=O)O)cn3C2CC2)CC1N (trans isomer)	1.6 µg/mL (≈ 3.6 µM)	1.6 µg/mL (≈ 3.6 µM)	0.4 µg/mL (≈ 0.9 µM)	1.6 µg/mL (≈ 3.6 µM)	1.6 µg/mL (≈ 3.6 µM)	6.3 µg/mL (≈ 14.2 µM)	2.5 µg/mL (≈ 5.62 µM)	3.1 µg/mL (≈ 6.97 µM)	1.6 µg/mL (≈ 3.6 µM)	1.6 µg/mL (≈ 3.6 µM)	–	–	–	–	–	–	–	–	–
CCOC(=O)C1CC1C1CN(c2cc3c(cc2F)c(=O)c(C(=O)O)cn3C2CC2)CC1N (trans isomer)	0.8 µg/mL (≈ 1.8 µM)	0.2 µg/mL (≈ 0.451 µM)	0.2 µg/mL (≈ 0.451 µM)	0.2 µg/mL (≈ 0.451 µM)	0.8 µg/mL (≈ 1.8 µM)	0.8 µg/mL (≈ 1.8 µM)	3.1 µg/mL (≈ 6.99 µM)	0.4 µg/mL (≈ 0.902 µM)	1.6 µg/mL (≈ 3.61 µM)	0.8 µg/mL (≈ 1.8 µM)	–	–	–	–	–	–	–	–	–
NCc1cccc(C2CN(c3nc4c(cc3F)c(=O)c(C(=O)O)cn4C3CC3)CC2N)c1 (trans isomer)	0.8 µg/mL (≈ 1.83 µM)	0.8 µg/mL (≈ 1.83 µM)	0.4 µg/mL (≈ 0.914 µM)	0.8 µg/mL (≈ 1.83 µM)	0.2 µg/mL (≈ 0.457 µM)	1.6 µg/mL (≈ 3.66 µM)	3.1 µg/mL (≈ 7.09 µM)	0.8 µg/mL (≈ 1.83 µM)	3.1 µg/mL (≈ 7.09 µM)	0.2 µg/mL (≈ 0.457 µM)	–	–	–	–	–	–	–	–	–
CN(C)c1ccc(C2CN(c3nc4c(cc3F)c(=O)c(C(=O)O)cn4C3CC3)CC2N)cc1 (trans isomer)	0.2 µg/mL (≈ 0.443 µM)	0.2 µg/mL (≈ 0.443 µM)	0.025 µg/mL (≈ 0.0554 µM)	0.2 µg/mL (≈ 0.443 µM)	0.2 µg/mL (≈ 0.443 µM)	0.4 µg/mL (≈ 0.886 µM)	3.1 µg/mL (≈ 6.87 µM)	0.4 µg/mL (≈ 0.886 µM)	0.05 µg/mL (≈ 0.111 µM)	0.2 µg/mL (≈ 0.443 µM)	–	–	–	–	–	–	–	–	–

The remaining compounds from weak to strong by MIC (Enterococcus faecalis; [3]), led by results:

MIC (Enterococcus faecalis; [3])	MIC (Enterobacter cloacae; [4])	MIC (Staphylococcus aureus [1]; [5])	MIC (Escherichia coli; [6])	MIC (Streptococcus pyogenes; [7])	MIC (Providencia rettgeri; [8])	MIC (Pseudomonas aeruginosa)	MIC (Klebsiella pneumoniae; [9])	MIC (Staphylococcus aureus [2]; [5])	MIC (Streptococcus pneumoniae; [10])	Compound	MIC (Enterococcus faecalis)	MIC (Enterobacter cloacae)	MIC (Staphylococcus aureus [1])	MIC (Escherichia coli)	MIC (Streptococcus pyogenes)	MIC (Providencia rettgeri)	MIC (Klebsiella pneumoniae)	MIC (Staphylococcus aureus [2])	MIC (Streptococcus pneumoniae)
0.2 µg/mL (≈ 0.456 µM)	0.1 µg/mL (≈ 0.228 µM)	0.05 µg/mL (≈ 0.114 µM)	0.1 µg/mL (≈ 0.228 µM)	0.1 µg/mL (≈ 0.228 µM)	0.4 µg/mL (≈ 0.912 µM)	1.6 µg/mL (≈ 3.65 µM)	0.2 µg/mL (≈ 0.456 µM)	0.1 µg/mL (≈ 0.228 µM)	0.1 µg/mL (≈ 0.228 µM)	COc1ccc(C2CN(c3nc4c(cc3F)c(=O)c(C(=O)O)cn4C3CC3)CC2N)cc1 (trans isomer)	–	–	–	–	–	–	–	–	–
0.1 µg/mL (≈ 0.218 µM)	0.1 µg/mL (≈ 0.218 µM)	0.013 µg/mL (≈ 0.0284 µM)	0.1 µg/mL (≈ 0.218 µM)	0.1 µg/mL (≈ 0.218 µM)	0.2 µg/mL (≈ 0.436 µM)	1.6 µg/mL (≈ 3.49 µM)	0.1 µg/mL (≈ 0.218 µM)	0.025 µg/mL (≈ 0.0545 µM)	0.1 µg/mL (≈ 0.218 µM)	Nc1c(F)c(N2CC(N)C(c3ccc(F)cc3)C2)c(F)c2c1c(=O)c(C(=O)O)cn2C1CC1 (trans isomer)	–	–	–	–	–	–	–	–	–
0.1 µg/mL (≈ 0.22 µM)	0.4 µg/mL (≈ 0.878 µM)	0.025 µg/mL (≈ 0.0549 µM)	0.2 µg/mL (≈ 0.439 µM)	0.1 µg/mL (≈ 0.22 µM)	0.8 µg/mL (≈ 1.76 µM)	3.1 µg/mL (≈ 6.81 µM)	0.4 µg/mL (≈ 0.878 µM)	0.05 µg/mL (≈ 0.11 µM)	0.1 µg/mL (≈ 0.22 µM)	COc1ccccc1C1CN(c2c(F)cc3c(=O)c(C(=O)O)cn(C4CC4)c3c2F)CC1N (trans isomer)	–	–	–	–	–	–	–	–	–
0.1 µg/mL (≈ 0.202 µM)	0.2 µg/mL (≈ 0.405 µM)	0.013 µg/mL (≈ 0.0263 µM)	0.1 µg/mL (≈ 0.202 µM)	0.1 µg/mL (≈ 0.202 µM)	0.2 µg/mL (≈ 0.405 µM)	1.6 µg/mL (≈ 3.24 µM)	0.2 µg/mL (≈ 0.405 µM)	0.05 µg/mL (≈ 0.101 µM)	0.1 µg/mL (≈ 0.202 µM)	NC1CN(c2c(F)cc3c(=O)c(C(=O)O)cn(C4CC4)c3c2F)CC1c1ccc(Cl)c(Cl)c1 (trans isomer)	–	–	–	–	–	–	–	–	–
0.05 µg/mL (≈ 0.11 µM)	0.05 µg/mL (≈ 0.11 µM)	0.013 µg/mL (≈ 0.0285 µM)	0.05 µg/mL (≈ 0.11 µM)	0.1 µg/mL (≈ 0.219 µM)	0.1 µg/mL (≈ 0.219 µM)	0.8 µg/mL (≈ 1.75 µM)	0.05 µg/mL (≈ 0.11 µM)	0.05 µg/mL (≈ 0.11 µM)	0.05 µg/mL (≈ 0.11 µM)	Nc1c(F)c(N2CC(N)C(c3ccc(O)cc3)C2)c(F)c2c1c(=O)c(C(=O)O)cn2C1CC1 (trans isomer)	–	–	–	–	–	–	–	–	–
0.05 µg/mL (≈ 0.11 µM)	0.1 µg/mL (≈ 0.22 µM)	0.025 µg/mL (≈ 0.055 µM)	0.1 µg/mL (≈ 0.22 µM)	0.05 µg/mL (≈ 0.11 µM)	0.2 µg/mL (≈ 0.44 µM)	1.6 µg/mL (≈ 3.52 µM)	0.2 µg/mL (≈ 0.44 µM)	0.1 µg/mL (≈ 0.22 µM)	0.05 µg/mL (≈ 0.11 µM)	NCC1CN(c2c(F)cc3c(=O)c(C(=O)O)cn(C4CC4)c3c2F)CC1c1ccc(N)cc1 (stereo not given)	–	–	–	–	–	–	–	–	–
0.013 µg/mL (≈ 0.0286 µM)	0.05 µg/mL (≈ 0.11 µM)	0.003 µg/mL (≈ 0.0066 µM)	0.025 µg/mL (≈ 0.055 µM)	0.006 µg/mL (≈ 0.0132 µM)	0.1 µg/mL (≈ 0.22 µM)	0.8 µg/mL (≈ 1.76 µM)	0.05 µg/mL (≈ 0.11 µM)	0.006 µg/mL (≈ 0.0132 µM)	0.003 µg/mL (≈ 0.0066 µM)	NCC1CN(c2c(F)c(N)c3c(=O)c(C(=O)O)cn(C4CC4)c3c2F)CC1c1ccccc1 (trans isomer)	–	–	–	–	–	–	–	–	–
